The list is not random: actives were taken first. Their share in the collection is about 3.5%.
MrgX1 antagonist: antagonists of human MrgX1 receptor, primary screen, HEK293 cells, Fluo-4 calcium flux; Mas-related G-protein coupled receptor member X1 (Homo sapiens), Q96LB2; BAM8-22 antagonism; stronger effect = lower value; B-score at 10 µM; 1.3% of 310,000 active;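 active = calcium-response B-score plate-corrected more than 3 library SD below zero, starting fluorescence within 5 deviations, no agonist response on first addition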;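 also: peak minus trough fluorescence over baseline after final BAM8-22 challenge near maximal dose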
Target sequence (Q96LB2 whole entry, looked up): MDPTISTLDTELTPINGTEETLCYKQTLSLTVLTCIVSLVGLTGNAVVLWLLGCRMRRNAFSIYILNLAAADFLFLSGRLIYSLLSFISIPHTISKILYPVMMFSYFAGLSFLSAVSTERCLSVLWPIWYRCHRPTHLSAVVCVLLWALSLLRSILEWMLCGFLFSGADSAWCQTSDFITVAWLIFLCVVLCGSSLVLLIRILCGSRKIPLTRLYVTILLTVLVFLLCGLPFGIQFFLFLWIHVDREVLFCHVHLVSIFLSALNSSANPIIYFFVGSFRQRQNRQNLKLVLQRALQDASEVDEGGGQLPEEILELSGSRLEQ
MrgX1 PAM: positive allosteric modulators of MrgX1, primary screen, HEK293 cells, Fluo-4 calcium flux; B-score at 10 µM; 0.63% of 310,000 active; FDSS; stronger effect = higher value; AID 588675, 2011;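 active = plate-corrected calcium response at least 3 library SD above typical, normal starting fluorescence, not activating the receptor alone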;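 also: compound read alongside a low EC10 to EC30 dose of BAM8-22 agonist; peak minus trough fluorescence over baseline measured at the second addition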
RGS4 block: RGS4 inhibitors, primary screen, cell-based, HEK293 M3R inducible RGS4, calcium flux | Regulator of G-protein signaling 4 (Homo sapiens), P49798 | Fluo-4 calcium flux; stronger effect = higher value; triggered by carbachol at its EC20 | B-score at 10 µM | 0.45% of 310,000 active;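 active = B-score, a plate-corrected calcium signal, over three deviations above library mean, with baseline fluorescence within five deviations of library mean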;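 also: RGS4 expression induced by doxycycline in cells with stable M3 receptor; B-score is computed from the integrated fluorescence ratio over baseline after carbachol; higher B-score means a larger calcium signal and so more RGS4 inhibition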
Target sequence (P49798 whole entry, looked up): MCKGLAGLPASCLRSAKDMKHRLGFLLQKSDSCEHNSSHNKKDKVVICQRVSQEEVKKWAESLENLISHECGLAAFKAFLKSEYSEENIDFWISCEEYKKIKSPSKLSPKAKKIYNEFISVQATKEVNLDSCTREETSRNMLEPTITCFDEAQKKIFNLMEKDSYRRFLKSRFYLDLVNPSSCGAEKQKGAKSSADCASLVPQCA
RGS4 act: RGS4 potentiators or activators, primary screen, cell-based, HEK293 M3R inducible RGS4, calcium flux. carbachol calcium flux Fluo4; stronger effect = lower value. B-score at 10 µM. 0.92% of 310,000 active. AID 463111, 2010;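 active = B-score of the integrated calcium signal more than 4 SD below the library mean, with starting fluorescence not abnormally high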;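 also: negative B-score means reduced calcium response which marks RGS4 activation or potentiation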
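Assay system: Inducible-RGS4 HEK293 cells carrying M3 receptor | Schedule: Compound preincubation 20 min at room temperature before agonist | Signal: Kinetic calcium fluorescence imaging with Fluo4-AM dye, 2 µM | Read-out basis: B score from integrated fluorescence ratio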
MrgX1 ag: agonists of human MrgX1 receptor, primary screen, HEK293 cells, Fluo-4 calcium flux; Fluo-4 calcium fluorescence, agonist mode; stronger effect = higher value; B-score at 10 µM; 0.44% of 310,000 active;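 active = calcium response B-score plate-corrected fluorescence ratio at least 3 library SD, with starting fluorescence B-score inside 5 SD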
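Test system: HEK293 cells stably expressing human MrgX1 receptor; Input: fifteen thousand cells per well; Dosing: compound delivered in addition one of three; Schedule: overnight seeding, then 1 h dark dye loading; Technique: Fluo-4 NW calcium fluorescence; Measure: B-scored fluorescence response ratio; Controls: positive and negative controls per plate.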
RGS4 inh valid: enhanced carbachol calcium response, M3R/RGS4 cells, RGS4 inhibitor project, cell-based, validation screen, HEK293 M3R/RGS4, calcium flux; 65% of 1,700 active; shares compounds with RGS4 block; calcium response, % at 10 µM; carbachol calcium Fluo-4 fluorescence; carbachol added at its EC20; 0 = buffer wells, 100 = carbachol control;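 active = duplicate-averaged calcium response above the buffer-only control mean plus 5 SD of those controls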;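 also: integrated fluorescence ratio F max minus min over baseline F0; higher response in RGS4-induced cells means RGS4 inhibition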
RGS4 uninduced: carbachol calcium response in non-induced M3R cells, confirmation, counter-screen for RGS4 inhibitor project, cell-based, HEK293 M3R. carbachol calcium Fluo-4; submaximal (EC20) carbachol stimulus; buffer wells 0%, carbachol control wells 100%. shares compounds with RGS4 block. activity (percent), % at 10 µM. 20% of 1,900 active; call rule not given here;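 also: RGS4 induction absent so cells express M3R without RGS4; higher means more calcium signal and flags a non-specific hit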
M3R basal Ca ctr: second counter-screen for RGS4 inhibitors: non-induced cells without carbachol; AID 493001; HEK293 M3R/RGS4 non-induced, Fluo-4 calcium, no carbachol; normalised: buffer wells 0%, carbachol wells 100%; shares compounds with RGS4 block; calcium response (agonist-mode artifact), % at 10 µM; 22% of 1,900 active;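 active = duplicate-averaged calcium rise in uninduced cells above buffer wells' mean plus 5 SD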
* marks the source's active call; other numbers are inactive results; i = inactive; / = not tested or not shown.

SMILES | MrgX1 antagonist | MrgX1 PAM | RGS4 block | RGS4 act | MrgX1 ag | RGS4 inh valid | RGS4 uninduced | M3R basal Ca ctr
Cc1cccc2c1NC(=O)C2(c1ccc(O)cc1)c1ccc(O)cc1 | i | i | 8.6* | i | i | 10%* | i | i
Cc1ccc([C@H]2C(C#N)=C(N)Oc3cc(C)oc(=O)c32)o1 | i | i | 6.9* | i | i | 26%* | i | i
Cc1cccc(C)c1N(CC(O)Cn1c2ccccc2c2ccccc21)S(C)(=O)=O (configuration not stated) | i | i | 7.2* | i | i | 19%* | i | i
O=C(OCCCOC(=O)c1ccc([N+](=O)[O-])o1)c1ccc([N+](=O)[O-])o1 | i | i | i | i | i | / | / | /
Cc1ccc(C)c(NC(=S)N2CCC(NC(=O)c3ccc(F)cc3)CC2)c1 | i | i | i | i | i | / | / | /
Cn1c(=O)c(C(=O)NCC2CCCO2)c(O)c2ccccc21 (configuration not stated) | i | i | i | i | i | / | / | /
C[C@@H]1CN(C(=O)c2ccc(OC3CCN(S(=O)(=O)N(C)C)CC3)cc2)C[C@H](C)O1 | i | i | i | i | i | / | / | /
C/C(=N\NC(=O)CNC(=O)c1cccs1)c1ccc(Cl)c(Cl)c1 | i | i | i | i | i | / | / | /
CCN(CC)C(=O)N1CCc2ccccc21 | i | i | i | i | i | / | / | /
O=C(CCCOc1ccc(Cl)cc1Cl)NCCc1ccccn1 | i | i | i | i | i | / | / | /
COc1ccc2c(c1OC)C(=O)OC2Nc1nc(-c2ccc(-c3ccccc3)cc2)cs1 (configuration not stated) | i | i | i | i | i | i | i | 8.0%*
O=C(CSc1ncn[nH]1)N1N=C2/C(=C/c3ccccc3)CCCC2C1c1ccccc1 (configuration not stated) | i | i | 5.1* | i | i | 10%* | i | i
COc1ccccc1CN(Cc1cc2cc(C)ccc2[nH]c1=O)Cc1nnnn1Cc1ccco1 | i | i | i | i | i | / | i | i
COc1ccc(Cn2c(=O)c3[nH]cnc3n(-c3ccccc3C)c2=O)cc1 | i | i | 7.8* | i | i | 15%* | 38%* | i
CCCc1cnc(N2CCN(S(=O)(=O)c3cccs3)CC2)nc1 | i | i | i | i | i | / | / | /
Cc1nc2cc(C)c(C)cc2s1 | i | i | i | i | i | / | / | /
COc1ccc(C2C(C#N)=C(N)Oc3cc(O)ccc32)cc1OC (configuration not stated) | i | i | i | i | i | / | i | i
COc1ccc(Cl)cc1S(=O)(=O)N1CCCC(C(=O)N2CCOCC2)C1 (configuration not stated) | i | i | i | i | i | i | i | i
CN(c1ccccc1)c1ccc(/C=C/[N+](=O)[O-])cc1 | i | i | 6.1* | i | i | 32%* | i | 108%*
Cc1ccc(-c2csc(NC(=O)CSc3nc4ccccc4[nH]3)n2)cc1 | / | / | i | i | / | / | i | i
Nc1ncnc(Nc2ccc(S(N)(=O)=O)cc2)n1 | i | i | i | i | i | / | / | /
CCOc1ccc(/C=C/[N+](=O)[O-])c2ccccc12 | i | i | 23* | i | 42* | 45%* | i | 27%*
C=CCn1c(C)cc(C(=O)CSc2nnc(Cc3ccccc3)o2)c1C | i | i | i | i | i | / | / | /
O=C(/C=C/c1ccc(Cl)cc1)c1ccc([N+](=O)[O-])o1 | i | i | 7.9* | i | i | 8.5%* | i | i
CCCC[C@@H]1C[C@H]1[C@@H](NC(=O)c1ccccc1)c1ccccc1C(F)(F)F | i | i | i | i | i | / | / | /
SMILES | MrgX1 antagonist | MrgX1 PAM | RGS4 block | RGS4 act | MrgX1 ag | RGS4 inh valid | RGS4 uninduced | M3R basal Ca ctr
O=C(NCc1ccco1)c1cc2nc(-c3ccc4c(c3)OCO4)cc(C(F)(F)F)n2n1 | i | i | 4.7* | i | i | i | i | 16%*
CC(=O)Oc1cc2c(cc1Cl)C1(CC(c3ccccc3Cl)O2)CC(C)(C)NC(=S)N1 (configuration not stated) | i | i | 5* | i | i | 9.0%* | i | i
O=C(c1ccco1)N1CCN(c2ncnc3c(-c4ccccc4)nsc23)CC1 | i | i | i | i | i | / | i | i
Cc1ccccc1N(C(=O)c1csnn1)C(C(=O)NC1CCCC1)c1ccncc1 (configuration not stated) | i | i | i | i | i | / | / | /
CCOC(=O)/C(=C/c1ccco1)NC(=O)c1ccc(Br)o1 | i | i | i | i | i | / | / | /
Cc1cc(C)c(-c2csc(NC(=O)C3=COCCO3)n2)cc1C | i | i | i | i | i | / | i | i
Cc1cc(=O)oc2c3c(cc(OCC(=O)N[C@@H](Cc4ccccc4)C(=O)O)c12)OC(C)(C)CC3 | i | i | i | i | i | / | / | /
O=C(CN(C(=O)CNS(=O)(=O)c1ccc(F)cc1)c1ccc(F)cc1)NCc1ccco1 | i | i | i | i | i | i | i | i
Cc1nn(CC(=O)NCCc2ccco2)c(=O)c2nn(-c3ccccc3)c(C)c12 | i | i | i | i | i | / | / | /
CC(C)C(NC(=O)c1ccccc1F)C(=O)NCCc1ccccn1 (configuration not stated) | i | i | i | i | i | / | / | /
Cc1ccc(Cc2cc(-c3ccc(C)cc3)n[nH]c2=O)cc1 | i | i | i | i | i | / | i | i
CC(C)(C)NC(=O)CSc1nnc(CN2CCCCCC2=O)n1-c1ccccn1 | i | i | i | i | i | / | / | /
O=CC1=C(c2ccccc2)Oc2ccccc2O1 | i | i | 10* | i | i | 19%* | 40%* | i

High-throughput results: PubChem BioAssay, Johns Hopkins Ion Channel Center
